Series [1] addresses Metabotropic glutamate receptor 7 (Rattus norvegicus, UniProt P35400). Put plainly: Antagonist activity at rat mGluR7 expressed in CHO cells assessed as inhibition of LAP-induced intracellular calcium mobilization by FLIPR. Format: functional, cell-based. The method in brief: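 CHO cells co-expressing mGluR7 and Gα15 were challenged with L-AP, and Ca2+ mobilization was read. IC50 was calculated from inhibition curves as the mean of at least two independent assays.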

A short description of series [2]: Solubility at pH 7.4. Format: physicochemical. The settings on record: buffer.
A short description of series [3]: Oral bioavailability in Sprague-Dawley rat at 10 mg/kg. The class given is ADME, organism-based. To be noted: in vivo, 3 mg/kg, in the assay text read “3 mg/kg” for “10 mg/kg”. In outline: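 Male SD rats (n = 3) were given a single iv dose of 1 mg/kg in PEG400/EtOH/H2O (50:10:40), or an oral gavage dose as a 0.5% methylcellulose aqueous suspension. Blood was sampled at multiple times up to 8 h. Plasma was deproteinized with ethanol containing internal standard. Values are means.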

Series [4] is described as follows: Plasma concentration in Sprague-Dawley rat at 10 mg/kg, po after 0.5 hrs. The class given is ADME, organism-based. On the set-up: dose 10 mg/kg, route oral. The method in brief: (§1)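 Male Sprague-Dawley rats (7–10 weeks, 200–400 g, n = 3) were dosed orally at 10 mg/kg as a 0.5% methylcellulose suspension. Aortic blood was taken under isoflurane at 0.5 and 2 h, and brain at 2 h. Plasma and brain homogenate were deproteinized with threefold ethanol plus internal standard and analysed by LC–MS/MS against a relative calibration curve. B/P = brain (nmol/g) / plasma level.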

Series [5] in a line: Plasma concentration in Sprague-Dawley rat at 2 mg/kg, po after 0.5 hrs. Format: ADME, organism-based. On the set-up: dose 2 mg/kg, route oral.
Series [6] can be described thus: Ratio of drug level in brain to plasma in Sprague-Dawley rat at 10 mg/kg, po after 2 hrs. Format: ADME, organism-based. On the set-up: dose 10 mg/kg, route oral. To be noted: read-out: BPR. The method in brief:
as §1

A short description of series [7]: AUC in Sprague-Dawley rat at 1 mg/kg, iv and 3 mg/kg, po. To be noted: plasma.
The nature of series [8]: Plasma clearance in Sprague-Dawley rat at 1 mg/kg, iv and 3 mg/kg, po.

Converted amounts (≈) assume the structure as drawn.

This is an account of results in ChEMBL document CHEMBL1153226, “Isoxazolopyridone derivatives as allosteric metabotropic glutamate receptor 7 antagonists” (Bioorg Med Chem Lett, 2010).

Metabotropic glutamate receptor 7, sequence (P35400 whole entry): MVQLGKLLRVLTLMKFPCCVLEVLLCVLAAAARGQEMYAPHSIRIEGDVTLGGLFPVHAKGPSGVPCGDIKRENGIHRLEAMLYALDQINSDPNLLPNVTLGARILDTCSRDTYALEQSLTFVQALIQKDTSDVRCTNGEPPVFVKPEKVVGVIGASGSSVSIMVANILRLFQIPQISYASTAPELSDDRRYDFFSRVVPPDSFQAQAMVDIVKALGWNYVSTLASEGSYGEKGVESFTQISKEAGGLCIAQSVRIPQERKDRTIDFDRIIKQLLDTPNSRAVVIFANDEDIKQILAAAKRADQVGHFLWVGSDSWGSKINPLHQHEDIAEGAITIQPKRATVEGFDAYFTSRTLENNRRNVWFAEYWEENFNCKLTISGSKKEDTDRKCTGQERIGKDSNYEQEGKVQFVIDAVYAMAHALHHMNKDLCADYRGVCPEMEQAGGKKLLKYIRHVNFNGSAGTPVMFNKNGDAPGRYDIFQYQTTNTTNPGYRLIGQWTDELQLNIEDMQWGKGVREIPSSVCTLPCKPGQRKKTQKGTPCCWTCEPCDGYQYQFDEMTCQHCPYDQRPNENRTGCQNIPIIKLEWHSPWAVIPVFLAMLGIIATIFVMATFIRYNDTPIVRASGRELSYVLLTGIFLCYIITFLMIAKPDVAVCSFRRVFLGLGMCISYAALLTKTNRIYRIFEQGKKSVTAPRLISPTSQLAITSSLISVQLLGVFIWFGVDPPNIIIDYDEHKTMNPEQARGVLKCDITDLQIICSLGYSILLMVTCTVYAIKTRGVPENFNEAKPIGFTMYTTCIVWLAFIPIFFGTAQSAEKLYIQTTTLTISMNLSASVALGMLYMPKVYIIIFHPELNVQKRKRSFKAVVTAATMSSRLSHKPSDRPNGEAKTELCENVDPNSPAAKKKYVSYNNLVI

Consider `COc1ccc(-c2cc3onc(-c4ccccc4)c3c(=O)n2C)cc1F`, for which the IC50 (in general, the concentration that gives 50% inhibition) in series [1] amounted to 210 nM.

As to `CN(C)c1cccc(-c2cc3onc(-c4ccccc4)c3c(=O)n2C)c1`, in series [1], the IC50 is 31 nM.

Take `CC(C)Oc1ccc(-c2cc3onc(-c4ccccc4)c3c(=O)n2C)cc1`: the IC50 in series [1] was above 10000 nM.

Consider `Cn1c(-c2ccc3c(c2)OCO3)cc2onc(-c3ccccc3)c2c1=O`, for which, in series [1], the 50% inhibitory concentration (IC50) came out at 26 nM.

Take `CN(C)c1ccc(-c2cc3onc(-c4ccccc4)c3c(=O)n2C)cc1`: the 50% inhibitory concentration (IC50) in series [1] stood at 140 nM.

Take `Cn1c(-c2ccccc2)cc2onc(-c3ccncc3)c2c1=O`: in series [1], the IC50 came out at 101 nM.

Consider `CC(C)n1c(-c2ccccc2)cc2onc(-c3ccccc3)c2c1=O`, for which the IC50 in series [1] was above 10000 nM.

Regarding `COc1ccc(-c2cc3onc(-c4ccncc4)c3c(=O)n2C)cc1`, the IC50 in series [1] came to 26 nM. Also, the concentration in solution in series [2] (solubility) came to 3.3 µg/mL (≈ 9.9 µM). Also, the bioavailability (in general, the share of a dose that reaches the circulation, judged against a reference dose that is usually intravenous) in series [3] was 65%. Moreover, the results for the concentration at 0.5 h in series [4] and in series [5] were 5.1 µM and 3.9 µM, respectively. Further, in series [6], the Kp at 2 h is 1. For the same compound, the AUC (in general, concentration integrated over time) in series [7] was found to be 0.71 µM·h. Also, the clearance in series [8] was found to be 1 mL/min/kg.

Turning to `COc1ccc(-c2noc3cc(-c4ccccc4)n(C)c(=O)c23)cc1`, the IC50 in series [1] worked out at 29 nM.

For the compound `COc1cccc(-c2noc3cc(-c4ccccc4)n(C)c(=O)c23)c1`, the IC50 in series [1] was found to be 12 nM.

Take `Cn1c(-c2ccccc2)cc2onc(-c3cccnc3)c2c1=O`: in series [1], the IC50 came out at 240 nM.

Turning to `CCn1c(-c2ccccc2)cc2onc(-c3ccccc3)c2c1=O`, the IC50 in series [1] stood at 910 nM.

For the compound `CCCc1ccc(-c2cc3onc(-c4ccccc4)c3c(=O)n2C)cc1`, in series [1], the IC50 was determined as 150 nM.

`Cn1c(-c2ccccc2)cc2onc(-c3ccccc3)c2c1=O`: in series [1], the IC50 was 20 nM. Further, the solubility – broadly, the concentration that dissolves in the medium under given conditions – in series [2] is 0.17 µg/mL (≈ 0.562 µM).

For `Cn1c(-c2ccc(F)cc2)cc2onc(-c3ccccc3)c2c1=O`, in series [1], the IC50 amounted to 72 nM.

For `COc1ccc(-c2cc3onc(-c4ccccc4)c3c(=O)n2C)cc1`, the IC50 in series [1] was 22 nM.

For `Cc1ccc(-c2cc3onc(-c4ccccc4)c3c(=O)n2C)cc1`, in series [1], the IC50 came to 51 nM.

With `Cn1c(-c2ccccc2)cc2onc(-c3ccccn3)c2c1=O`, in series [1], the IC50 stood at 1000 nM.

In the case of `COc1ccc(-c2cc3onc(-c4ccccc4)c3c(=O)n2C)cc1Br`, in series [1], the IC50 came to 580 nM.

As for `COc1ccccc1-c1noc2cc(-c3ccccc3)n(C)c(=O)c12`, the IC50 in series [1] came out at 21 nM.

For `Cn1c(-c2cccc(C(F)(F)F)c2)cc2onc(-c3ccccc3)c2c1=O`, in series [1], the IC50 is 96 nM.
